# ChEMBL document CHEMBL1153787, “Unsaturated dideoxy fluoro-ketopyranosyl nucleosides as new cytostatic agents: a convenient synthesis of 2,6-dideoxy-3-fluoro-4-keto-beta-D-glucopyranosyl analogues of uracil, 5-fluorouracil, thymine, N4-benzoyl cytosine and N6-benzoyl adenine” (Eur J Med Chem, 2009)
# Columns and labels:
# HeLa = test: Cytotoxicity against human HeLa cells assessed as induction of microscopically visible alteration in cell morphology; format: functional; settings: read-out: MIC
# Summary of the method: (§1)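 HEL, Vero and HeLa cell cultures were examined under the microscope for changes in cell morphology. MIC is the compound concentration that causes a microscopically visible alteration of cell morphology.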
# [1] = Cytotoxicity against human HEL cells assessed as induction of microscopically visible alteration in cell morphology; format: cell-based; settings: read-out: MIC; summary of the method: as §1
# CCRF-CEM [2] = test: Cytotoxicity against human CEM cells; format: functional, cell-based
# Summary of the method: (§2)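 Proliferation of suspension tumour cells (murine L1210 and FM3A, human Molt4/C8 and CEM) was measured. IC50 is the compound concentration that inhibits cell proliferation by 50%.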
# [3] = Cytotoxicity against human Molt4/C8 cells; format: functional, cell-based; settings: MOLT-4; summary of the method: as §2
# CCRF-CEM [4] = test: Cytotoxicity against human CEM cells assessed as inhibition of [3H]Urd incorporation into macromolecules; format: functional
# Summary of the method: (§3)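 L1210 and CEM cells were given radiolabelled [3H]dThd (DNA), [3H]Urd (RNA) or [3H]Leu (protein). Label incorporated into methanol-insoluble material was measured. IC50 is the concentration that inhibits precursor incorporation by 50%.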
# CCRF-CEM [5] = test: Cytotoxicity against human CEM cells assessed as inhibition of [3H]Leu incorporation into macromolecules; format: functional; summary of the method: as §3
# [6] = Cytotoxicity against MDCK cells assessed as reduction of cell viability by MTS dye staining; format: cell-based, Canis lupus familiaris; settings: dog
# Summary of the method: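 MDCK cell viability read by colorimetric formazan-based MTS dye staining. CC50 is the compound concentration that reduces cell viability by 50%.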
# L1210 [7] = test: Cytotoxicity against mouse L1210 cells assessed as inhibition of [3H]Urd incorporation into macromolecules; format: functional; summary of the method: as §3
# L1210 [8] = test: Cytotoxicity against mouse L1210 cells assessed as inhibition of [3H]Leu incorporation into macromolecules; format: functional; summary of the method: as §3
# [9] = Cytotoxicity against african green monkey Vero cells assessed as induction of microscopically visible alteration in cell morphology; format: cell-based; settings: chlorocebus sabaeus, read-out: MIC; summary of the method: as §1
# FM3A = test: Cytotoxicity against mouse FM3A cells; format: functional, cell-based; summary of the method: as §2
# CCRF-CEM [10] = test: Cytotoxicity against human CEM cells assessed as inhibition of [3H]dThd incorporation into macromolecules; format: functional; summary of the method: as §3
# L1210 [11] = test: Cytotoxicity against mouse L1210 cells assessed as inhibition of [3H]dThd incorporation into macromolecules; format: functional; summary of the method: as §3
# L1210 [12] = test: Cytotoxicity against mouse L1210 cells; format: functional, cell-based; summary of the method: as §2
SMILES,minimum cytotoxic concentration (MCC) (HeLa) [µM],MCC [1] [µM],IC50 (CCRF-CEM [2]) [µM],IC50 [3] [µM],IC50 (CCRF-CEM [4]) [µM],IC50 (CCRF-CEM [5]) [µM],CC50 [6] [µM],IC50 (L1210 [7]) [µM],IC50 (L1210 [8]) [µM],MCC [9] [µM],IC50 (FM3A) [µM],IC50 (CCRF-CEM [10]) [µM],IC50 (L1210 [11]) [µM],IC50 (L1210 [12]) [µM]
C[C@H]1O[C@@H](n2ccc(NC(=O)c3ccccc3)nc2=O)C=C(F)C1=O,20,20,1.7,1.6,12,7.9,8.2,10,12,20,11.9,11,12,1.4
C[C@H]1O[C@@H](n2cnc3c(NC(=O)c4ccccc4)ncnc32)C=C(F)C1=O,20,20,4.3,5,,,12,,,20,6,,,2.4
Cc1cn([C@H]2C=C(F)C(=O)[C@@H](C)O2)c(=O)[nH]c1=O,20,20,2.6,2.5,,,0.7,,,20,10,,,2.8
C[C@H]1O[C@@H](n2cc(F)c(=O)[nH]c2=O)C=C(F)C1=O,20,20,3.7,3.3,,,0.6,,,20,0.49,,,0.82
C[C@H]1O[C@@H](n2ccc(=O)[nH]c2=O)C=C(F)C1=O,20,20,2.2,2.5,,,0.6,,,20,16,,,2.9
